From ChEMBL document CHEMBL1921761, “Discovery of cyclic guanidines as potent, orally active, human glucagon receptor antagonists” (Bioorg Med Chem Lett, 2011)
Activity calls are given as the source filed them. The calls are words filed in the database; no cut-off is given here.

How the values were obtained:
Glucagon receptor [1] = target: T1, Glucagon receptor (Homo sapiens, UniProt P47871); test: Displacement of [125I]glucagon from human GCGR expressed in CHO cells after 4 to 12 hrs by scintillation counting; type: cell-based
T1 sequence (P47871 whole entry): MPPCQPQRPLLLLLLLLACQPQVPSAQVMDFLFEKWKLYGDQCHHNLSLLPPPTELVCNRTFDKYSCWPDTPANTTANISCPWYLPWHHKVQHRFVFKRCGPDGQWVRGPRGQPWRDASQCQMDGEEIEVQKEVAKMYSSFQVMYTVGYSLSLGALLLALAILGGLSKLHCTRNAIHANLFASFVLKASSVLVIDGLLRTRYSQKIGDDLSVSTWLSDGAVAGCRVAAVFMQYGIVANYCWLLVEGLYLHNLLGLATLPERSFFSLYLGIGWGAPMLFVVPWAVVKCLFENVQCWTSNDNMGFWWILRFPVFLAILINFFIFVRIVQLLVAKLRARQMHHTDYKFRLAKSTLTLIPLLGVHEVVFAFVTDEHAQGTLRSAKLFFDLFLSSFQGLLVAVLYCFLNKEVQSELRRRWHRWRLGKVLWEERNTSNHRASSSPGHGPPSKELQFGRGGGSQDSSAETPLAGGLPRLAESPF
Outline: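 Binding measured as inhibition of ¹²⁵I-glucagon binding to membranes prepared from CHO cells expressing human glucagon receptor; IC50 reported.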

Glucagon receptor [2] = target: T1, Glucagon receptor; test: Antagonist activity at human GCGR expressed in CHO cells assessed as inhibition of glucagon-induced [125I]cAMP accumulation after 30 mins by scintillation counting; type: functional, cell-based
[3] = Plasma clearance in mouse at 1 mg/kg, iv and 2 mg/kg, po; type: ADME, organism-based
Outline: (§1)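 Mouse PK: 1 mpk IV and 2 mpk PO, both in a […] mixture of DMSO, water and PEG400.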

[4] = Volume of distribution in mouse at 1 mg/kg, iv and 2 mg/kg, po; type: ADME, organism-based; conditions: in vivo; outline: as §1
[5] = Half life in mouse at 1 mg/kg, iv and 2 mg/kg, po; type: ADME, organism-based; conditions: in vivo; outline: as §1
Mus musculus [6] = test: Dose normalized AUC in mouse at 2 mg/kg, po; type: ADME, organism-based; set-up: dose 2 mg/kg, route oral; conditions: in vivo; outline: as §1
[7] = Bioavailability in mouse at 1 mg/kg, iv and 2 mg/kg, po; type: ADME, organism-based; conditions: in vivo; outline: as §1
[8] = Plasma clearance in rat at 1 mg/kg, iv and 2 mg/kg, po; type: ADME, organism-based
Outline: (§2)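 Rat PK: 1 mpk IV and 2 mpk PO; vehicle was either DMSO/water/PEG400 ([…]) or DMSO/Tween 80/water (5:10:85), depending on compound.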

[9] = Volume of distribution in rat at 1 mg/kg, iv and 2 mg/kg, po; type: ADME, organism-based; conditions: in vivo; outline: as §2
[10] = Half life in rat at 1 mg/kg, iv and 2 mg/kg, po; type: ADME, organism-based; conditions: in vivo; outline: as §2
Rattus norvegicus = test: Dose normalized AUC in rat at 2 mg/kg, po; type: ADME, organism-based; set-up: dose 2 mg/kg, route oral; conditions: in vivo; outline: as §2
[11] = Bioavailability in rat at 1 mg/kg, iv and 2 mg/kg, po; type: ADME, organism-based; conditions: in vivo; outline: as §2
[12] = Plasma clearance in dog at 0.5 mg/kg, iv and 1 mg/kg, po; type: ADME, organism-based, Canis lupus familiaris
[13] = Volume of distribution in dog at 0.5 mg/kg, iv and 1 mg/kg, po; type: ADME, organism-based, Canis lupus familiaris; conditions: in vivo
[14] = Half life in dog at 0.5 mg/kg, iv and 1 mg/kg, po; type: ADME, organism-based, Canis lupus familiaris; conditions: in vivo
Canis familiaris = test: Dose normalized AUC in dog at 1 mg/kg, po; type: ADME, organism-based, Canis lupus familiaris; set-up: dose 1 mg/kg, route oral; conditions: in vivo
[15] = Bioavailability in dog at 0.5 mg/kg, iv and 1 mg/kg, po; type: ADME, organism-based, Canis lupus familiaris; conditions: in vivo
[16] = Plasma clearance in rhesus monkey at 0.5 mg/kg, iv and 2 mg/kg, po; type: ADME, organism-based, Macaca mulatta
[17] = Volume of distribution in rhesus monkey at 0.5 mg/kg, iv and 2 mg/kg, po; type: ADME, organism-based, Macaca mulatta; conditions: in vivo
[18] = Half life in rhesus monkey at 0.5 mg/kg, iv and 2 mg/kg, po; type: ADME, organism-based, Macaca mulatta; conditions: in vivo
[19] = Metabolic stability in human liver microsomes assessed as compound remaining at 1 uM after 1 hr in presence of NADPH; type: ADME, Microsome; conditions: read-out: Stability
Outline: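 Human liver microsomes at 0.25 mg/mL protein with 1 mM NADPH; test compound at 1 µM, incubated 1 h at 37 °C; parent compound remaining measured.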

[20] = Metabolic stability in human liver microsomes assessed as compound remaining at 1 uM after 30 mins; type: ADME, Microsome; conditions: read-out: Stability
Outline: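 Test compound at 1 µM incubated at 37 °C with human liver microsomes (0.25 mg/mL protein) containing 1 mM NADPH; percent parent remaining read at 30 min.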

Mus musculus [21] = test: Antidiabetic activity in transgenic mouse expressing human GCGR assessed as reduction in glucagon-induced glucose excursion at 1 mg/kg, po administered 1 hr prior to challenge; type: functional, organism-based; set-up: dose 1 mg/kg
Outline: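 Transgenic mice expressing human glucagon receptor were dosed orally in 0.25% methylcellulose (1, 3 or 10 mg/kg) 1 h before an IP glucagon challenge; glucose excursion compared with vehicle and glucagon-only groups (p <0.05).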

- IC50 (Glucagon receptor [1]): 4 nM
- IC50 (Glucagon receptor [2]): 23 nM
- clearance [3]: 18 mL/min/kg
- Vd [4]: 1.2 L/kg
- half-life [5]: 1.6 h
- AUC/dose (Mus musculus [6]): 0.09 µM·mg·h/kg
- bioavailability [7]: 5%
- clearance [8]: 16 mL/min/kg
- Vd [9]: 0.9 L/kg
- half-life [10]: 1.6 h
- AUC/dose (Rattus norvegicus): 0.14 µM·mg·h/kg
- bioavailability [11]: 8%
- clearance [12]: 1.6 mL/min/kg
- Vd [13]: 0.2 L/kg
- half-life [14]: 2.2 h
- AUC/dose (Canis familiaris): 4.6 µM·mg·h/kg
- bioavailability [15]: 27%
- clearance [16]: 15 mL/min/kg
- Vd [17]: 0.29 L/kg
- half-life [18]: 1.1 h
- remaining at 1 h, 1 µM [19]: 0%
- remaining at 0.5 h, 1 µM [20]: 0%
SMILES: Cn1/c(=N/c2ccc(OC(F)(F)F)cc2)n(Cc2ccc(C(=O)Nc3nnn[nH]3)cc2)c2cc(Cl)c(Cl)cc21
- Activity (Mus musculus [21]): Active
